Tests used:
[1] = Cytotoxicity against human SW620/AD300 cells assessed as survival at 2 uM after 72 hrs by MTT assay relative to control; assay type: cell-based; conditions: read-out: Survival
[2] = molecular target: ATP-dependent translocase ABCB1 (Homo sapiens, UniProt P08183); assay: Inhibition of ABCB1 in human SW620/AD300 cells assessed as potentiation of paclitaxel-induced cytotoxicity by measuring fold reduction in paclitaxel IC50 at 2 uM after 72 hrs by MTT assay relative to paclitaxel alone; assay type: cell-based
Procedure, shortened: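 SW620/AD300 cells (~5×10^3/well) treated with graded paclitaxel with or without modulator (2 µM, or 0.5-2 µM in dose series; 0.1% DMSO solvent control) for 72 h; MTT (5 mg/mL stock) added 4 h, absorbance 490 nm. IC50 as mean ± SD of three independent runs; reversal fold = paclitaxel IC50 without/with modulator.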

[3] = Cytotoxicity against human SW620 cells assessed as survival at 2 uM after 72 hrs by MTT assay relative to control; assay type: cell-based, SW-620; conditions: read-out: Survival

Sequence of ATP-dependent translocase ABCB1 (P08183 whole entry): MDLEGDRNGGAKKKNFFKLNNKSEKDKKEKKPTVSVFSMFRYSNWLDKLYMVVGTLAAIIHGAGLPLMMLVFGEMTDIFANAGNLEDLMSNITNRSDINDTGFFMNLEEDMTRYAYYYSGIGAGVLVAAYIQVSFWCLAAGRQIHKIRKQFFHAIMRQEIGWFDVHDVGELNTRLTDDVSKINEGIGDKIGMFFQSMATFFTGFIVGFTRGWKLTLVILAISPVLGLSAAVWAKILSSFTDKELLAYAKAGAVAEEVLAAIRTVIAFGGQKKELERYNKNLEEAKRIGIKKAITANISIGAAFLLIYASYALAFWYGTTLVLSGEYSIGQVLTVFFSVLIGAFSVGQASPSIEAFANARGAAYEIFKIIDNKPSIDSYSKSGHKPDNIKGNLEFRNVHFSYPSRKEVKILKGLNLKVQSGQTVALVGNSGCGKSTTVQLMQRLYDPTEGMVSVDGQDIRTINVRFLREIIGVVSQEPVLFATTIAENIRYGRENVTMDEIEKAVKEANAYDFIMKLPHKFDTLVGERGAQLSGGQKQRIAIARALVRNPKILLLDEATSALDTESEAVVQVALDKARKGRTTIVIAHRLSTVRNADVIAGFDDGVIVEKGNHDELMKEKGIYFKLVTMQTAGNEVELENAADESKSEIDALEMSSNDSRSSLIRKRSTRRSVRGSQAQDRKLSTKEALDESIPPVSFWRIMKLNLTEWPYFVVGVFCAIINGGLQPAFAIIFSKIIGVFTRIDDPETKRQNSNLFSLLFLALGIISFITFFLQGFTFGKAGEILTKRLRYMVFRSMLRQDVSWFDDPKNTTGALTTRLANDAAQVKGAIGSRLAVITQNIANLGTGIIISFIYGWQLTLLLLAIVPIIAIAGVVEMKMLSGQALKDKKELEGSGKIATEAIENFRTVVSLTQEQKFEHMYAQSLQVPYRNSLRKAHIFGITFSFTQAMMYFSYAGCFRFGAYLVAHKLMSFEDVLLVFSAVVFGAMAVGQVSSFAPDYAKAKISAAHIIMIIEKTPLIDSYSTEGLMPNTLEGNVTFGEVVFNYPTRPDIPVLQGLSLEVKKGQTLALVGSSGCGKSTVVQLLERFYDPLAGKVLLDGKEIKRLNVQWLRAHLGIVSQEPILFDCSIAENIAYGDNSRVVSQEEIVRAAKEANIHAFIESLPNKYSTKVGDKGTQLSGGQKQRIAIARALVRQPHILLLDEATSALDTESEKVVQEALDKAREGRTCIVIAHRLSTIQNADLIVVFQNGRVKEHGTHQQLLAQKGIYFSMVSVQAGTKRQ

Structure (SMILES)	viability at 72 h, 2 µM [1]	fold change (FC) [2]	viability at 72 h, 2 µM [3]
CC(C)c1ccc(Nc2nc(SCc3cn(CC(=O)NC(=O)Nc4ccccn4)nn3)nc(-c3ccc(Br)cc3)c2C#N)cc1	> 90%	1.7	> 90%
N#Cc1c(Nc2ccccc2Cl)nc(SCC(=O)NC(=O)Nc2ccccn2)nc1-c1ccc(F)c(F)c1	> 90%	14.24	> 90%
COc1ccccc1Nc1nc(SCC(=O)NC(=O)Nc2ccccn2)nc(-c2cc(OC)c(OC)c(OC)c2)c1C#N	> 90%	8.67	> 90%
Cc1ccc(-c2nc(SCC(=O)NC(=O)Nc3ccccn3)nc(Nc3cccc(C(F)(F)F)c3)c2C#N)cc1	> 90%	6.06	> 90%
Cc1ccc(-c2nc(SCc3cn(CC(=O)NC(=O)Nc4ccccn4)nn3)nc(Nc3ccc(C(C)C)cc3)c2C#N)cc1	> 90%	1.18	> 90%
CC(C)c1ccc(-c2nc(SCc3cn(CC(=O)NC(=O)Nc4ccccn4)nn3)nc(Nc3cccc([N+](=O)[O-])c3)c2C#N)cc1	> 90%	2.99	> 90%
COc1cc(-c2nc(SCC(=O)NC(=O)Nc3ccccn3)nc(Nc3cccc(C(F)(F)F)c3)c2C#N)cc(OC)c1OC	> 90%	58.14	> 90%
COc1cc(-c2nc(SCc3cn(CC(=O)NC(=O)Nc4ccccn4)nn3)nc(Nc3ccc(C(C)C)cc3)c2C#N)cc(OC)c1OC	> 90%	13.16	> 90%
Cc1ccc(Nc2nc(SCC(=O)NC(=O)Nc3ccccn3)nc(-c3ccc(C(C)C)cc3)c2C#N)cc1	> 90%	1.64	> 90%
N#Cc1c(Nc2cccc(Cl)c2)nc(SCC(=O)NC(=O)Nc2ccccn2)nc1-c1ccc(F)c(F)c1	> 90%	4.37	> 90%
COc1cc(-c2nc(SCC(=O)NC(=O)Nc3ccccn3)nc(Nc3ccc(Cl)cc3)c2C#N)cc(OC)c1OC	> 90%	12.61	> 90%
N#Cc1c(Nc2cccc(C(F)(F)F)c2)nc(SCc2cn(CC(=O)NC(=O)Nc3ccccn3)nn2)nc1-c1ccc(Br)cc1	> 90%	2.4	> 90%
N#Cc1c(Nc2cccc(C(F)(F)F)c2)nc(SCC(=O)NC(=O)Nc2ccccn2)nc1-c1ccc(F)c(F)c1	> 90%	3.11	> 90%
COc1cc(-c2nc(SCC(=O)NC(=O)Nc3ccccc3)nc(Nc3ccc(F)cc3)c2C#N)cc(OC)c1OC	> 90%	25.37	> 90%
COc1cc(-c2nc(SCC(=O)NC(=O)Nc3ccccn3)nc(Nc3cccc([N+](=O)[O-])c3)c2C#N)cc(OC)c1OC	> 90%	82.08	> 90%
COc1cc(-c2nc(SCc3cn(Cc4ccccc4Cl)nn3)nc(Nc3ccc(C)cc3)c2C#N)cc(OC)c1OC	–	27.54	–
Cc1ccccc1Nc1nc(SCc2cn(CC(=O)NC(=O)Nc3ccccn3)nn2)nc(-c2ccc(C(C)C)cc2)c1C#N	> 90%	4.69	> 90%
CC(C)c1ccc(Nc2nc(SCc3cn(CC(=O)NC(=O)Nc4ccccn4)nn3)nc(-c3ccc(C(C)C)cc3)c2C#N)cc1	> 90%	9.49	> 90%
CC(C)c1ccc(-c2nc(SCc3cn(CC(=O)NC(=O)Nc4ccccn4)nn3)nc(Nc3ccccc3O)c2C#N)cc1	> 90%	13.64	> 90%

Structure (SMILES)	viability at 72 h, 2 µM [1]	fold change (FC) [2]	viability at 72 h, 2 µM [3]
COc1ccccc1Nc1nc(SCC(=O)NC(=O)Nc2ccccn2)nc(-c2ccc(F)c(F)c2)c1C#N	> 90%	13.42	> 90%
CC(C)c1ccc(-c2nc(SCC(=O)NC(=O)Nc3ccccn3)nc(Nc3cccc(C(F)(F)F)c3)c2C#N)cc1	> 90%	37.04	> 90%
COc1cc(-c2nc(SCC(=O)NC(=O)Nc3ccccn3)nc(Nc3ccc(C(F)(F)F)cc3)c2C#N)cc(OC)c1OC	> 90%	3.56	> 90%
CC(C)c1ccc(-c2nc(SCc3cn(CC(=O)NC(=O)Nc4ccccn4)nn3)nc(Nc3cccc(Cl)c3)c2C#N)cc1	> 90%	2.71	> 90%
Cc1cccc(Nc2nc(SCC(=O)NC(=O)Nc3ccccn3)nc(-c3ccc(C(C)C)cc3)c2C#N)c1	> 90%	2.62	> 90%
COc1cc(-c2nc(SCc3cn(CC(=O)NC(=O)Nc4ccccn4)nn3)nc(Nc3cccc(C(F)(F)F)c3)c2C#N)cc(OC)c1OC	> 90%	1.35	> 90%
CC(C)c1ccc(-c2nc(SCc3cn(CC(=O)NC(=O)Nc4ccccn4)nn3)nc(Nc3ccc(Cl)cc3)c2C#N)cc1	> 90%	1.66	> 90%
COc1ccccc1Nc1nc(SCc2cn(CC(=O)NC(=O)Nc3ccccn3)nn2)nc(-c2ccc(C)cc2)c1C#N	> 90%	10.71	> 90%
COc1cc(-c2nc(SCc3cn(CC(=O)NC(=O)Nc4ccccn4)nn3)nc(Nc3ccc(Cl)cc3)c2C#N)cc(OC)c1OC	> 90%	1.71	> 90%
Cc1ccc(Nc2nc(SCc3cn(Cc4ccccc4Cl)nn3)nc(-c3ccc(C(C)C)cc3)c2C#N)cc1	–	46	–
Cc1ccc(Nc2nc(SCC(=O)NC(=O)Nc3ccccn3)nc(-c3ccccc3)c2C#N)cc1	> 90%	1.67	> 90%
COc1cc(-c2nc(SCC(=O)NC(=O)Nc3ccccn3)nc(Nc3ccccc3Cl)c2C#N)cc(OC)c1OC	> 90%	38.05	> 90%
COc1ccc(Nc2nc(SCc3cn(CC(=O)NC(=O)Nc4ccccn4)nn3)nc(-c3ccc(C(C)C)cc3)c2C#N)cc1	> 90%	6.3	> 90%
COc1ccc(Nc2nc(SCc3cn(CC(=O)NC(=O)Nc4ccccn4)nn3)nc(-c3ccc(C)cc3)c2C#N)cc1	> 90%	1.18	> 90%
COc1ccc(Nc2nc(SCC(=O)NC(=O)Nc3ccccn3)nc(-c3ccc(C(C)C)cc3)c2C#N)cc1	> 90%	2.17	> 90%
Cc1ccc(Nc2nc(SCc3cn(Cc4ccccc4Cl)nn3)nc(-c3ccc(C)cc3)c2C#N)cc1	–	21.69	–
Cc1ccc(Nc2nc(SCc3cn(Cc4ccccc4Cl)nn3)nc(-c3ccc(Br)cc3)c2C#N)cc1	–	3.39	–
Cc1ccccc1Nc1nc(SCc2cn(Cc3ccc(Cl)cc3)nn2)nc(-c2ccccc2)c1C#N	–	116	–

— ChEMBL document CHEMBL4138318, “Discovery of 5-Cyano-6-phenylpyrimidin Derivatives Containing an Acylurea Moiety as Orally Bioavailable Reversal Agents against P-Glycoprotein-Mediated Mutidrug Resistance” (J Med Chem, 2018)
